Experimental data published in ChEMBL document CHEMBL2010803, “Novel NSAID 1-acyl-4-cycloalkyl/arylsemicarbazides and 1-acyl-5-benzyloxy/hydroxy carbamoylcarbazides as potential anticancer agents and antioxidants” (Eur J Med Chem, 2012).
Activity calls are given as the source filed them. The calls are words filed in the database; no cut-off is given here.

Assays:
[1] = system: Human immunodeficiency virus 1; assay: Antiviral activity against HIV1 3B infected in human CEM cells assessed as inhibition of virus-induced CEM giant cell formation at 0.32 to 100 uM after 4 days; assay type: functional, organism-based; conditions: CCRF-CEM
Summary of the method: (§1)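 CEM cells (~3 × 10^5 cells/cm³) exposed to 100 CCID50/ml of virus and seeded into wells holding compound dilutions. Incubated 4 days at 37 °C, then giant cell formation examined microscopically.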

L1210 = assay: Cytostatic activity against mouse L1210 cells after 2 days by coulter counter analysis; assay type: functional, cell-based; conditions: L1210, 48 h
Summary of the method: (§2)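 300,000–500,000 cells/ml mixed 1:1 with compound dilutions and incubated at 37 °C for 2 days (L1210) or 3 days (CEM, HeLa). Cell number counted with a Coulter counter; HeLa trypsinized before counting.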

[2] = system: Mammalian orthoreovirus 1; assay: Antiviral activity against Reovirus-1 infected in african green monkey Vero cells assessed as inhibition of virus-induced cytopathic effect at 0.32 to 100 uM; assay type: functional, organism-based
Summary of the method: (§3)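 Confluent cell cultures were infected with 100 CCID50 of virus in the presence of test compound at 100, 40, 8, 1.6 and 0.32 μM. Cytopathic effect was scored once it was complete in untreated infected controls.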

Influenza B virus = assay: Antiviral activity against Influenza B virus infected in MDCK cells assessed as inhibition of virus-induced cytopathic effect at 0.32 to 100 uM; assay type: functional, organism-based
Summary of the method: (§4)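 Confluent MDCK monolayers were infected in the presence of the compound at 100, 40, 8, 1.6 and 0.32 μM. Viral cytopathicity was scored once it was complete in untreated infected control cultures.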

Influenza A virus [3] = assay: Antiviral activity against Influenza A virus H3N2 infected in MDCK cells assessed as inhibition of virus-induced cytopathic effect at 0.32 to 100 uM; assay type: functional, organism-based; summary of the method: as §4
[4] = system: Radical scavenging activity; assay: Antioxidant activity assessed as DPPH free radical scavenging activity at 100 uM after 20 mins by spectrophotometric analysis; assay type: functional
Summary of the method: (§5)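 0.05 mM DPPH in absolute ethanol mixed with an equal volume of compound in DMSO (final 100 μM). Shaken and left 20 or 60 min, then absorbance read at 517 nm and percent activity calculated. Three replicates, averaged.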

Glycine max = assay: Inhibition of soybean LOX assessed as conversion of sodium linoleate to 13- hydroperoxylinoleic acid at 100 uM
Coxsackievirus B4 [5] = assay: Antiviral activity against Coxsackievirus B4 infected in african green monkey Vero cells assessed as inhibition of virus-induced cytopathic effect at 0.32 to 100 uM; assay type: functional, organism-based; summary of the method: as §3
Felid alphaherpesvirus 1 = assay: Antiviral activity against Feline herpesvirus infected in feline CRFK cells assessed as inhibition of virus-induced cytopathic effect at 0.32 to 100 uM; assay type: functional, organism-based; summary of the method: as §3
[6] = Antioxidant activity assessed as inhibition of AAPH-induced linoleic acid lipid peroxidation by measuring conjugated diene hydroperoxide level; assay type: functional; set-up: concentration or dose not given beside the values; conditions: dose or concentration not given here
Summary of the method: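 Linoleic acid sodium salt (10 μL of 16 mM) in 0.05 M phosphate buffer pH 7.4 at 37 °C. Oxidation started under air with 50 μL of 40 mM AAPH. Conjugated diene hydroperoxide formation followed as absorbance rise at 234 nm; control contains the same DMSO level. At least triplicate.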

Sindbis virus = assay: Antiviral activity against Sindbis virus infected in african green monkey Vero cells assessed as inhibition of virus-induced cytopathic effect at 0.32 to 100 uM; assay type: functional, organism-based; summary of the method: as §3
NCI-H460 = assay: Cytostatic activity against human NCI-H460 cells after 72 hrs by MTT assay; assay type: functional, cell-based; conditions: NCI-H460, 72 h
Summary of the method: (§6)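 Monolayers in DMEM with 10% FBS, 2 mM L-glutamine and penicillin/streptomycin, 37 °C, 5% CO2. Seeded at 1–3 × 10^4 cells/ml, then compound added in tenfold dilutions (10⁻⁸–10⁻⁴ M) for 72 h. MTT read at 570 nm; percent growth taken against time-zero and untreated controls. IC50 by linear regression; quadruplicate, at least two experiments.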

Punta Toro virus = assay: Antiviral activity against Punta Toro virus infected in african green monkey Vero cells assessed as inhibition of virus-induced cytopathic effect at 0.32 to 100 uM; assay type: functional, organism-based; summary of the method: as §3
Coxsackievirus B4 [7] = assay: Antiviral activity against Coxsackievirus B4 infected in human cervix carcinoma cells assessed as inhibition of virus-induced cytopathic effect at 0.32 to 100 uM; assay type: functional, organism-based; summary of the method: as §3
[8] = system: Human immunodeficiency virus 2; assay: Antiviral activity against HIV2 ROD infected in human CEM cells assessed as inhibition of virus-induced CEM giant cell formation at 0.32 to 100 uM after 4 days; assay type: functional, organism-based; conditions: ISOLATE ROD, CCRF-CEM; summary of the method: as §1
MCF7 = assay: Cytostatic activity against human MCF7 cells after 72 hrs by MTT assay; assay type: functional, cell-based; conditions: MCF7, 72 h; summary of the method: as §6
HeLa = assay: Cytostatic activity against human HeLa cells after 3 days by coulter counter analysis; assay type: functional, cell-based; conditions: 72 h; summary of the method: as §2
HaCaT = assay: Cytostatic activity against human HaCaT cells after 72 hrs by MTT assay; assay type: ADME, cell-based; summary of the method: as §6
Human alphaherpesvirus 1 = assay: Antiviral activity against HSV1 KOS infected in human lung fibroblast assessed as inhibition of virus-induced cytopathic effect at 0.32 to 100 uM; assay type: functional, organism-based; summary of the method: as §3
HCT-116 = assay: Cytostatic activity against human HCT116 cells after 72 hrs by MTT assay; assay type: functional, cell-based; conditions: HCT-116, 72 h; summary of the method: as §6
[9] = system: Vesicular stomatitis virus; assay: Antiviral activity against Vesicular stomatitis virus infected in human cervix carcinoma cells assessed as inhibition of virus-induced cytopathic effect at 0.32 to 100 uM; assay type: functional, organism-based
Summary of the method: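 Confluent human cervix carcinoma (HeLa) cultures received 100 CCID50 of VSV together with the compound at 100, 40, 8, 1.6 or 0.32 μM. Cytopathicity was read at the point of full CPE in infected, untreated control wells.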

Human alphaherpesvirus 2 = assay: Antiviral activity against HSV2 G infected in human lung fibroblast assessed as inhibition of virus-induced cytopathic effect at 0.32 to 100 uM; assay type: functional, organism-based; conditions: strain G; summary of the method: as §3
Feline coronavirus = assay: Antiviral activity against Feline coronavirus infected in feline CRFK cells assessed as inhibition of virus-induced cytopathic effect at 0.32 to 100 uM; assay type: functional, organism-based; summary of the method: as §3
Human respirovirus 3 = assay: Antiviral activity against Parainfluenza virus 3 infected in african green monkey Vero cells assessed as inhibition of virus-induced cytopathic effect at 0.32 to 100 uM; assay type: functional, organism-based; summary of the method: as §3
CCRF-CEM = assay: Cytostatic activity against human CEM cells after 3 days by coulter counter analysis; assay type: functional, cell-based; conditions: 72 h; summary of the method: as §2
[10] = system: Respiratory syncytial virus; assay: Antiviral activity against RSV infected in human cervix carcinoma cells assessed as inhibition of virus-induced cytopathic effect at 0.32 to 100 uM; assay type: functional, organism-based; summary of the method: as §3
[11] = system: Vesicular stomatitis virus; assay: Antiviral activity against VSV infected in human lung fibroblast assessed as inhibition of virus-induced cytopathic effect at 0.32 to 100 uM; assay type: functional, organism-based
Influenza A virus [12] = assay: Antiviral activity against Influenza A virus H1N1 infected in MDCK cells assessed as inhibition of virus-induced cytopathic effect at 0.32 to 100 uM; assay type: functional, organism-based; summary of the method: as §4
[13] = system: Radical scavenging activity; assay: Antioxidant activity assessed as DPPH free radical scavenging activity at 100 uM after 60 mins by spectrophotometric analysis; assay type: functional; summary of the method: as §5
Vaccinia virus = assay: Antiviral activity against Vaccinia virus infected in human lung fibroblast assessed as inhibition of virus-induced cytopathic effect at 0.32 to 100 uM; assay type: functional, organism-based; conditions: Orthopoxvirus vaccinia

Row | SMILES | inhibition [1] | IC50 (L1210) [µM] | inhibition [2] | inhibition (Influenza B virus) | inhibition (Influenza A virus [3]) | Activity [4] [%] | inhibition (Glycine max) | inhibition (Coxsackievirus B4 [5]) | inhibition (Felid alphaherpesvirus 1) | inhibition [6] [%] | inhibition (Sindbis virus) | IC50 (NCI-H460) [µM] | inhibition (Punta Toro virus) | inhibition (Coxsackievirus B4 [7]) | inhibition [8] | IC50 (MCF7) [µM] | IC50 (HeLa) [µM] | IC50 (HaCaT) [µM] | inhibition (Human alphaherpesvirus 1) | IC50 (HCT-116) [µM] | further results
1 | CC(C(=O)NNC(=O)NC1CCCC1)c1cccc(Oc2ccccc2)c1 (stereo not given) | inactive | 55 | inactive | inactive | inactive | 16 | inactive | inactive | inactive | 21 | inactive | 33 | inactive | inactive | inactive | 20 | 39 | 18 | inactive | 36 | inhibition [9]: inactive; inhibition (Human alphaherpesvirus 2): inactive; inhibition (Feline coronavirus): inactive; inhibition (Human respirovirus 3): inactive; IC50 (CCRF-CEM): 73 µM; inhibition [10]: inactive; inhibition [11]: inactive; inhibition (Influenza A virus [12]): inactive; Activity [13]: 19%; inhibition (Vaccinia virus): inactive
2 | CC(C(=O)NNC(=O)NCc1ccccc1)c1cccc(Cc2ccccc2)c1 (stereo not given) | inactive | 31 | inactive | inactive | inactive | 3 | inactive | inactive | inactive | 48 | inactive | 28 | inactive | inactive | inactive | 12 | 94 | 25 | inactive | 24 | inhibition [9]: inactive; inhibition (Human alphaherpesvirus 2): inactive; inhibition (Feline coronavirus): inactive; inhibition (Human respirovirus 3): inactive; IC50 (CCRF-CEM): 49 µM; inhibition [10]: inactive; inhibition [11]: inactive; inhibition (Influenza A virus [12]): inactive; Activity [13]: 9%; inhibition (Vaccinia virus): inactive
3 | CC(C(=O)NNC(=O)NCCc1ccccc1)c1cccc(Oc2ccccc2)c1 (stereo not given) | inactive | 53 | inactive | inactive | inactive | 4 | 20% | inactive | inactive | 51 | inactive | 22 | inactive | inactive | inactive | 19 | 64 | 15 | inactive | 18 | inhibition [9]: inactive; inhibition (Human alphaherpesvirus 2): inactive; inhibition (Feline coronavirus): inactive; inhibition (Human respirovirus 3): inactive; IC50 (CCRF-CEM): 71 µM; inhibition [10]: inactive; inhibition [11]: inactive; inhibition (Influenza A virus [12]): inactive; Activity [13]: 7%; inhibition (Vaccinia virus): inactive
4 | CC(C(=O)NNC(=O)NC1CCCCC1)c1cccc(Oc2ccccc2)c1 (stereo not given) | inactive | 35 | inactive | inactive | inactive | 19 | 13% | inactive | inactive | 63 | inactive | 24 | inactive | inactive | inactive | 17 | 48 | 19 | inactive | 22 | inhibition [9]: inactive; inhibition (Human alphaherpesvirus 2): inactive; inhibition (Feline coronavirus): inactive; inhibition (Human respirovirus 3): inactive; IC50 (CCRF-CEM): 53 µM; inhibition [10]: inactive; inhibition [11]: inactive; inhibition (Influenza A virus [12]): inactive; Activity [13]: 22%; inhibition (Vaccinia virus): inactive
